Experimental data published in ChEMBL document CHEMBL2406982, “Structure-activity relationships of new cyanothiophene inhibitors of the essential peptidoglycan biosynthesis enzyme MurF” (Eur J Med Chem, 2013).
Converted amounts (≈) assume the structure as drawn. The source made the active and inactive calls. The calls are words filed in the database; no cut-off is given here.

Columns and labels:
Streptococcus pneumoniae = test: Antimicrobial activity against Streptococcus pneumoniae R6 by broth microdilution method; assay type: functional
How it was run: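 MIC by CLSI broth microdilution in Mueller-Hinton broth supplemented with 5% (v/v) lysed horse blood.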

Staphylococcus aureus [1] = test: Antimicrobial activity against Staphylococcus aureus SH1000 by broth microdilution method; assay type: functional, organism-based
How it was run: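 MIC by broth microdilution in Mueller-Hinton broth following CLSI guidelines.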

Escherichia coli [2] = test: Antimicrobial activity against Escherichia coli AB734 by broth microdilution method; assay type: functional, organism-based
How it was run: (§1)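 Broth microdilution MIC per CLSI guidelines in Mueller-Hinton broth. E. coli 1411 and AB734 were also tested with added polymyxin B nonapeptide to permeabilise the outer membrane.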

Escherichia coli [3] = test: Antimicrobial activity against Escherichia coli 1411 by broth microdilution method; assay type: functional, organism-based; how it was run: as §1
Staphylococcus aureus [4] = test: Inhibition of Staphylococcus aureus MurF using D-Ala-D-Ala/UMtri-L-Lys as substrate assessed as residual activity at 100 uM after 15 mins by Malachite green method
How it was run: (§2)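 S. aureus MurF, purified, assayed in 50 mM Hepes pH 8.0 with 20 mM MgCl2 and 0.005% Triton X-114, with D-Ala-D-Ala, UMtri-L-Lys and ATP. Compound was in DMSO (5% v/v final). After 15 min at 37 °C, Biomol reagent was added and A650 was read 5 min later. Duplicates were run. Residual activity was relative to 5% DMSO controls. IC50 was read as 50% residual activity across seven concentrations.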

Escherichia coli [5] = test: Inhibition of Escherichia coli MurF using D-Ala-D-Ala/UMtri-mDAP as substrate assessed as residual activity at 100 uM after 15 mins by Malachite green method
How it was run: (§3)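 Purified E. coli MurF in 50 mM Hepes pH 8.0, 50 mM MgCl2, 0.005% Triton X-114, with D-Ala-D-Ala, UMtri-mDAP and ATP. Compound was added in DMSO (final 5% v/v). Mixtures were incubated 15 min at 37 °C, quenched with Biomol reagent, and absorbance was read at 650 nm after 5 min. Runs were in duplicate. Residual activity was taken versus DMSO-only controls. IC50 came from residual activity at seven concentrations.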

[6] = Inhibition of Streptococcus pneumoniae MurF using D-Ala-D-Ala/UMtri-L-Lys as substrate after 15 mins by Malachite green method
How it was run: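 Purified S. pneumoniae MurF in 50 mM Hepes pH 8.0, 50 mM MgCl2, 0.005% Triton X-114, with D-Ala-D-Ala, UMtri-L-Lys and ATP. Compound was added in DMSO (5% v/v final). Reactions ran 15 min at 37 °C, were stopped with Biomol malachite green reagent, and A650 was measured after 5 min. Runs were in duplicate. Residual activity was versus DMSO controls. IC50 was from seven concentrations.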

[7] = Inhibition of Escherichia coli MurF using D-Ala-D-Ala/UMtri-mDAP as substrate after 15 mins by Malachite green method; how it was run: as §3
[8] = Inhibition of Staphylococcus aureus MurF using D-Ala-D-Ala/UMtri-L-Lys as substrate after 15 mins by Malachite green method; how it was run: as §2

SMILES	MIC (Streptococcus pneumoniae) [mg/L]	Activity (Staphylococcus aureus [4]) [%]	Activity (Escherichia coli [5]) [%]	IC50 [6] [µM]	IC50 [7] [µM]	IC50 [8] [µM]	Activity (Staphylococcus aureus [1])	Activity (Escherichia coli [2])	Activity (Escherichia coli [3])
N#Cc1c(NC(=O)c2cc(S(=O)(=O)N3CCC(C(=O)O)CC3)c(Cl)cc2Cl)sc2c1CCCC2	64 (≈ 118 µM)	96	102	17.9	–	–	inactive	inactive	inactive
COc1cc(CN2CCc3c(sc(NC(=O)c4cc(S(=O)(=O)N5CCOCC5)c(Cl)cc4Cl)c3C#N)C2)ccc1O	> 128	64	–	4.15	98	–	inactive	inactive	inactive
CC(=O)Oc1ccc(CN2CCc3c(sc(NC(=O)c4cc(S(=O)(=O)N5CCOCC5)c(Cl)cc4Cl)c3C#N)C2)cc1OC(C)=O	> 128	–	–	3.03	88	89	inactive	inactive	inactive
CC1CCCCN1S(=O)(=O)c1cc(C(=O)Nc2sc3c(c2C#N)CCCC3)c(Cl)cc1Cl (stereo not drawn)	> 128	103	107	3.75	–	–	inactive	inactive	inactive
N#Cc1c(NC(=O)c2cc(S(=O)(=O)N3CCC(O)CC3)c(Cl)cc2Cl)sc2c1CCCC2	64 (≈ 124 µM)	101	104	10.5	–	–	inactive	inactive	inactive
N#Cc1c(NC(=O)c2cc(S(=O)(=O)N3CCOCC3)c(Cl)cc2Cl)sc2c1CCN(Cc1ccc(F)cc1)C2	> 128	–	–	0.98	100	79	inactive	inactive	inactive
N#Cc1c(NC(=O)c2cc(S(=O)(=O)N3CCOCC3)c(Cl)cc2Cl)sc2c1CCN(Cc1cc(O)ccc1O)C2	32 (≈ 51.3 µM)	79	81	2.75	–	–	inactive	inactive	inactive
CC(C)(C)OC(=O)N1CCC(CCN2CCc3c(sc(NC(=O)c4cc(S(=O)(=O)N5CCOCC5)c(Cl)cc4Cl)c3C#N)C2)CC1	–	–	–	–	–	–	inactive	inactive	inactive
N#Cc1c(NC(=O)c2cc(S(=O)(=O)N3CCOCC3)c(Cl)cc2Cl)sc2c1CCN(Cc1ccc(C(=O)O)cc1)C2	> 128	–	–	0.86	118	110	inactive	inactive	inactive
N#Cc1c(NC(=O)c2cc(S(=O)(=O)N3CCCC(C(=O)O)C3)c(Cl)cc2Cl)sc2c1CCCC2 (stereo not drawn)	> 128	102	100	50	–	–	inactive	inactive	inactive
CCOC(=O)C1CCCN(S(=O)(=O)c2cc(C(=O)Nc3sc4c(c3C#N)CCCC4)c(Cl)cc2Cl)C1 (stereo not drawn)	–	93	94	131	–	–	inactive	inactive	inactive
N#Cc1c(NC(=O)c2cc(S(=O)(=O)N3CCC(=O)CC3)c(Cl)cc2Cl)sc2c1CCCC2	> 128	103	102	3.37	–	–	inactive	inactive	inactive
Cl.N#Cc1c(NC(=O)c2cc(S(=O)(=O)N3CCOCC3)c(Cl)cc2Cl)sc2c1CCNC2	128	81	94	47	–	–	inactive	inactive	inactive
N#Cc1c(NC(=O)c2cc(S(=O)(=O)N3CCOCC3)c(Cl)cc2Cl)sc2c1CCN(C(=O)c1ccccc1)C2	> 128	107	93	27	–	–	inactive	inactive	inactive
N#Cc1ccc(CN2CCc3c(sc(NC(=O)c4cc(S(=O)(=O)N5CCOCC5)c(Cl)cc4Cl)c3C#N)C2)c(F)c1	> 128	–	58	1.92	–	92	inactive	inactive	inactive
CC(C)(C)OC(=O)N1CCc2c(sc(NC(=O)c3cc(S(=O)(=O)N4CCOCC4)c(Cl)cc3Cl)c2C#N)C1	128 (≈ 213 µM)	78	88	19	–	–	inactive	inactive	inactive

The remaining compounds from weak to strong by IC50 [6], led by results:

MIC (Streptococcus pneumoniae) [mg/L]	Activity (Staphylococcus aureus [4]) [%]	Activity (Escherichia coli [5]) [%]	IC50 [6] [µM]	IC50 [7] [µM]	IC50 [8] [µM]	SMILES	Activity (Staphylococcus aureus [1])	Activity (Escherichia coli [2])	Activity (Escherichia coli [3])
> 128	–	–	0.6	77	115	COc1ccc(CN2CCc3c(sc(NC(=O)c4cc(S(=O)(=O)N5CCOCC5)c(Cl)cc4Cl)c3C#N)C2)cc1O	inactive	inactive	inactive
> 128	84	93	0.6	–	–	N#Cc1c(NC(=O)c2cc(S(=O)(=O)N3CCOCC3)c(Cl)cc2Cl)sc2c1CCN(CCC1CCNCC1)C2.O=C(O)C(F)(F)F	inactive	inactive	inactive
> 128	64	63	0.46	–	–	N#Cc1c(NC(=O)c2cc(S(=O)(=O)N3CCOCC3)c(Cl)cc2Cl)sc2c1CCN(CC1CCCCC1)C2	inactive	inactive	inactive
> 128	64	78	0.43	–	–	N#Cc1c(NC(=O)c2cc(S(=O)(=O)N3CCOCC3)c(Cl)cc2Cl)sc2c1CCN(Cc1ccc(O)c(O)c1)C2	inactive	inactive	inactive
16 (≈ 26.3 µM)	–	–	0.42	81	91	N#Cc1c(NC(=O)c2cc(S(=O)(=O)N3CCOCC3)c(Cl)cc2Cl)sc2c1CCN(Cc1cccc(O)c1)C2	inactive	inactive	inactive
> 128	84	68	0.18	–	–	N#Cc1c(NC(=O)c2cc(S(=O)(=O)N3CCOCC3)c(Cl)cc2Cl)sc2c1CCN(Cc1ccc(O)cc1)C2	inactive	inactive	inactive
> 128	85	90	0.17	–	–	COc1ccc(C2CCc3c(sc(NC(=O)c4cc(S(=O)(=O)N5CCOCC5)c(Cl)cc4Cl)c3C#N)C2)cc1 (stereo not drawn)	inactive	inactive	inactive
> 128	103	91	0.12	–	–	CC(=O)Oc1ccc(C2CCc3c(sc(NC(=O)c4cc(S(=O)(=O)N5CCOCC5)c(Cl)cc4Cl)c3C#N)C2)cc1 (stereo not drawn)	inactive	inactive	inactive
